This is an account of results in article PMC9382663 (Nature, 2022).

Usually Kd stands for a measure of binding affinity in units of concentration. Read a low Kd as a tighter complex.

Where no end group is shown, it is not given here. [ ]: non-standard residue; d: D form. pS = N[C@@H](COP(=O)(O)O)C(=O)O

The subject of experiment [1] is splenocytes and lymph node cells. Kind of experiment: T cell proliferation by 3H-thymidine incorporation. It is filed as cell-based, mouse. Particulars: cells pooled from n=10 immunized mice. A general note: Incorporation of labelled thymidine or its analogues reports DNA synthesis.
The test system of experiment [2] is experimental autoimmune encephalomyelitis (EAE). The experiment is described as follows: EAE after peptide immunization. It is filed as in vivo, SJL/J mice. Particulars: spinal cord histology, day 50; vs. scrambled peptide.
For experiment [3], the system named is GlialCAM ICD. The experiment is described as follows: Mouse plasma IgG ELISA against GlialCAM ICD. It is filed as in vivo, SJL/J mice. The note with it: immunized mice, plasma 1:100.
Experiment [4] deals with EBNA1AA386–405. Kind of experiment: Mouse plasma IgG ELISA against EBNA1 peptide. It is filed as in vivo, SJL/J mice. Particulars: immunized mice, plasma 1:100. (An ELISA detects its analyte on a solid surface through an enzyme-linked reagent.)
Experiment [5] deals with mouse splenocytes and lymph node cells. The experiment is described as follows: Cytokine ELISA in cell culture supernatant. It is filed as cell-based. The note with it: cells of immunized mice re-stimulated with peptide.
Experiment [6] relates to plasma antibody reactivity against EBNA1AA386–405. Kind of experiment: Plasma ELISA with blocking of plasma IgG. The class given is binding, human. Particulars: blocking peptide 10 μg/ml, 2 h RT; nine high-reactivity MS samples. The procedure, abridged:
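384-well plates are coated overnight at 4°C with recombinant Protein G (2μg/ml) and washed 6x with PBST. Plasma (1:100) is bound overnight at 4°C, washed again, then blocked 2 h at RT with 10μg/ml peptide (scrambled control, EBNA1 AA386–405 or GlialCAM AA370–389 pSer376). Read-out is OD 450 nm normalized to the unblocked sample, with quadruplicate wells.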

Experiment [7] has as its target T1, EBNA1_(AA386–405) 20mer peptide (Epstein-Barr virus).
T1 chain: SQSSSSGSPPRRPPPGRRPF
Kind of experiment: ELISA.

Experiment [8] addresses actin filament associated protein 1 (AFAP1) on the HuProt microarray (Homo sapiens (Human)., UniProt Q8N556). Kind of experiment: peptide or protein array.
Experiment [9] concerns the target T2, biotinylated GlialCAM_(AA370–389 pSer376 pSer377) peptide (human) (UniProt Q14CZ8).
T2 sequence (peptide): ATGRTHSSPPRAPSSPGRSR
The experiment is described as follows: BLI. For orientation: Biolayer interferometry detects binding as a change in optical thickness at a sensor tip.

The target of experiment [10] is T3, biotinylated GlialCAM_(AA370–389 pSer376) peptide (human) (UniProt Q14CZ8).
T3 sequence (peptide): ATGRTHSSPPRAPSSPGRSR
The experiment is described as follows: BLI.

Experiment [11] has as its target EBNA1 full-length protein AA1–641 (Epstein-Barr virus, strain ; …, UniProt P03211). The experiment is described as follows: BLI.
Experiment [12] has as its target T4, biotinylated native GlialCAM_(AA370–389) peptide (Homo sapiens, UniProt Q14CZ8).
T4 chain: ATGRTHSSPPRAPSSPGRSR
Kind of experiment: BLI.

The target of experiment [13] is GlialCAM protein (bio-layer interferometry) (Homo sapiens, UniProt Q14CZ8). The experiment is described as follows: BLI.
For experiment [14], the target named is T5, biotinylated EBNA1_(AA386–405) peptide (Epstein-Barr virus, sequence as B95-8).
T5 chain: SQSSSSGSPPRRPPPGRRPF
Kind of experiment: BLI.

The target in experiment [15] is unmutated ancestor of MS39p2w174 (germline) (human). Kind of experiment: BLI.

Sequence of actin filament associated protein 1 (AFAP1) on the HuProt microarray (Q8N556 whole entry, the tested form may be a part): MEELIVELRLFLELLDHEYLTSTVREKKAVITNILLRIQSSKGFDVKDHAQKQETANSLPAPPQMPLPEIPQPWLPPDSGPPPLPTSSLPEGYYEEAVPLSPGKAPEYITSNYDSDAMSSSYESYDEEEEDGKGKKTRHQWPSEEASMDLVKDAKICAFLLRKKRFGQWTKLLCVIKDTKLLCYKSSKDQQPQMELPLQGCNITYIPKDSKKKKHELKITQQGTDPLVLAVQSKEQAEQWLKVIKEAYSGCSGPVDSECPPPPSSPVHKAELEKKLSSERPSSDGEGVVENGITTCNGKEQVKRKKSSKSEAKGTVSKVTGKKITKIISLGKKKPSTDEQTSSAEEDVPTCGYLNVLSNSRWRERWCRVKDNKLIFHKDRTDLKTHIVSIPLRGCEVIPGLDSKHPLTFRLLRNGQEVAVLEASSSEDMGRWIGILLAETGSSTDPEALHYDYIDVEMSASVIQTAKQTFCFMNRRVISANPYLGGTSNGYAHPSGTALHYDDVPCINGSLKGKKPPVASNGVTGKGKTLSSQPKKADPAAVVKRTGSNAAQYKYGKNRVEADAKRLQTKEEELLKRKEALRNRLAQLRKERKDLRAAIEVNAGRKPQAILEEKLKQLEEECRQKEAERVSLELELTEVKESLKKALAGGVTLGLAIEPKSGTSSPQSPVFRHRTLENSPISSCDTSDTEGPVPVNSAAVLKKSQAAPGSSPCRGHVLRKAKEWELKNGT
Sequence of EBNA1 full-length protein AA1–641 (P03211 whole entry, the tested form may be a part): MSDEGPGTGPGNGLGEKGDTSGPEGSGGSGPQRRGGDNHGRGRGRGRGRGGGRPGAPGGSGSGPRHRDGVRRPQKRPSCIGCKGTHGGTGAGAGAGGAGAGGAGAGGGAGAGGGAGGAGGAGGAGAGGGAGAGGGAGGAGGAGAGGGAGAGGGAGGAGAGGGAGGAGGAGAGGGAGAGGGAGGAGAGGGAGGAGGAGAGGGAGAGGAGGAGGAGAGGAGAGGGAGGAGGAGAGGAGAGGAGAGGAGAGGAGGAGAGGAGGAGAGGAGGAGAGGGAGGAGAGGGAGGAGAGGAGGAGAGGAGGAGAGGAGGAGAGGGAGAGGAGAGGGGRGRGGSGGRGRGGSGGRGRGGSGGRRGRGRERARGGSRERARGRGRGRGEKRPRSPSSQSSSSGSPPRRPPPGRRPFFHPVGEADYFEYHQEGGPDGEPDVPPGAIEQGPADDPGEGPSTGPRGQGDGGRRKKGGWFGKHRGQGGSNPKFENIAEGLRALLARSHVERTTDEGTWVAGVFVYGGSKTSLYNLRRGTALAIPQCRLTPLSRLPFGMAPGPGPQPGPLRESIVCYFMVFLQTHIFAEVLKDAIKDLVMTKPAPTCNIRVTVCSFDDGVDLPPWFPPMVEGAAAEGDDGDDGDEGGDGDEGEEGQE

In the case of SQSSSSGSPPRRPPPGRRPF [EBNA1AA386–405], the “CD4+ T cell response” value in experiment [1] is reported as “strong CD4+ T cell response”. Further, in experiment [2], the “CNS immune cell infiltration (H&E)” value is “enhanced CNS immune cell infiltration” and the “demyelination (Luxol Fast Blue)” value was “enhanced”. Further, in experiment [3], the “plasma IgG response to GlialCAM ICD” value is recorded as “robust antibody responses”. In addition, the “plasma IgG response to EBNA1AA386–405” value in experiment [4] was “robust antibody responses”. Further, in experiment [5], the IL-17 secretion entry is recorded as “suppressed”; the “secretion of IFN-γ, TNF, IL-12, IL-6 and IL-10” value was “stimulated the secretion”.
On to “GlialCAMAA370–389 pSer376: GlialCAM 20mer peptide phosphorylated at Ser376 (ATGRTH[pS]SPPRAPSSPGRSR)”, for which the “blocking of anti-EBNA1AA386–405 plasma reactivity” value in experiment [6] was “inhibition”.

B1: mAb MS39p2w174 (antibody, V domains shown)
VH: QVQLVESGGGLVKPGGSLRLSCVSSGFTFSNYWMSWVRQAPGGGLEWVANINQDGSEKYYVDSVKGRFTSSRDNTKNSLFLQLNSLRAEDTGIYYCTRDPPYFDNWGQGTLVTVSS
VL: DVVLTQSPLSLPVILGQPASISCRSSQSLVYSDGRTYLNWFQQRPGQSPRRLIYKISKRDSGVPERFSGSGSGTDFTLEISRVEAEDVGIYYCMQGSHWPVTFGQGTKVEIK
With B1, the binding result in experiment [7] and in experiment [8] was “binds” throughout. For the same molecule, the equilibrium dissociation constant (Kd) in [9] turned out to be 3.73 nM; in experiment [10], 6.1 nM; in [11], 1.99 nM; in [12], 302 nM; in experiment [13], 0.19 nM; in [14] it was 2.67 nM.

B2: GlialCAM protein (bio-layer interferometry) (natural protein)
chain: VNITSPVRLIHGTVGKSALLSVQYSSTSSDRPVVKWQLKRDKPVTVVQSIGTEVIGTLRPDYRDRIRLFENGSLLLSDLQLADEGTYEVEISITDDTFTGEKTINLTVDVPISRPQVLVASTTVLELSEAFTLNCSHENGTKPSYTWLKDGKPLLNDSRMLLSPDQKVLTITRVLMEDDDLYSCMVENPISQGRSLPVKITVYRRSSLYIILSTGGIFLLVTLVTVCACWKPSKRKQKKLEKQNSLEYMDQNDDRLKPEADTLPRSGEQERKNPMALYILKDKDSPETEENPAPEPRSATEPGPPGYSVSPAVPGRSPGLPIRSARRYPRSPARSPATGRTHSSPPRAPSSPGRSRSASRTLRTAGVHIIREQDEAGPVEISA
For the molecule B2, in experiment [15], the Kd was found to be 10.5 nM.
